The structures appear in SMILES notation. pIC50: −log10 of the molar value. Active and inactive are the calls of the source. The rule behind the calls is not given here.

The term pIC50 denotes −log10 of the IC50, conventionally taken in molar units.

Data set [1] is described as follows: Neurotoxicity in human SH-SY5Y cells assessed as decrease in cell viability at 2.32 uM incubated for 3 days. The data set is classed as toxicity, cell-based. The note with it: 72 h, time 3 day. In a few lines: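 SH-SY5Y cells were grown on poly-D-lysine in DMEM/F12 with 10% FBS and seeded at 15,000/well 36 h before dosing, with DMSO as vehicle. Viability was read by MTT: 2 h at 37 °C, then solubilization for 1 h and absorbance at 570. Data are triplicates from three separate experiments.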

The target of a further data set is Histone deacetylase 2 (Homo sapiens, UniProt Q92769).
A further data set has as its target T1, Histone deacetylase 8 (Homo sapiens, UniProt Q9BY41).
T1 sequence (Q9BY41 whole entry): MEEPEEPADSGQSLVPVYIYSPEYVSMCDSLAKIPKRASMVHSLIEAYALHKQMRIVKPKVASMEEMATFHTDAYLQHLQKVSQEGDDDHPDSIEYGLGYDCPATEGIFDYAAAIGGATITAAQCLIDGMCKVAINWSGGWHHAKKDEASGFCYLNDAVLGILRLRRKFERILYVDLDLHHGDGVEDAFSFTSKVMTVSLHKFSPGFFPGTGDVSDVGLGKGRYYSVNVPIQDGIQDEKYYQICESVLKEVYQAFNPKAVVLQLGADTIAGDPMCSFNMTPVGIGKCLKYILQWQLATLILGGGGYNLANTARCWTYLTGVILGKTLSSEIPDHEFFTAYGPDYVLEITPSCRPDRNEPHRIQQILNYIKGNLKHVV
Description: Inhibition of full length C-terminal his-tagged human recombinant HDAC8 expressed in Sf9 insect cells.

Another data set concerns NCI-H522. Put plainly: Induction of cell cycle arrest in human NCI-H522 cells assessed as accumulation at G2/M phase 5 uM incubated for 24 to 72 hrs by PI staining based flow cytometric analysis. The data set is classed as functional. Particulars: time lower […], time upper […]. (In flow cytometry, cells or beads pass a laser one at a time.)
The test system of data set [2] is Panel NCI-60 (60 carcinoma cell lines). Put plainly: Cytotoxicity against human NCI-60 cells assessed as cell growth inhibition incubated for 24 hrs by MTT assay. The data set is classed as functional, cell-based. The gist of the method: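 Run within the NCI-60 DTP screen: a single-dose test at 10 μM across about sixty human tumour lines, read as Growth % and mean inhibition. Selected compounds then went to a five-dose assay to derive GI50. Both were single experiments without replicates.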
For orientation: Formazan colour is commonly taken as a measure of viable cells.

The subject of the next data set is A549. Description: Cytotoxicity against human A549 cells assessed as cell growth inhibition incubated for 24 hrs by MTT assay. The data set is classed as functional, cell-based.
For a further data set, the system named is HOP-62. Put plainly: Cytotoxicity against human HOP-62 cells assessed as cell growth inhibition incubated for 24 hrs by MTT assay. The data set is classed as functional, cell-based.

Histone deacetylase 2, sequence (Q92769 whole entry): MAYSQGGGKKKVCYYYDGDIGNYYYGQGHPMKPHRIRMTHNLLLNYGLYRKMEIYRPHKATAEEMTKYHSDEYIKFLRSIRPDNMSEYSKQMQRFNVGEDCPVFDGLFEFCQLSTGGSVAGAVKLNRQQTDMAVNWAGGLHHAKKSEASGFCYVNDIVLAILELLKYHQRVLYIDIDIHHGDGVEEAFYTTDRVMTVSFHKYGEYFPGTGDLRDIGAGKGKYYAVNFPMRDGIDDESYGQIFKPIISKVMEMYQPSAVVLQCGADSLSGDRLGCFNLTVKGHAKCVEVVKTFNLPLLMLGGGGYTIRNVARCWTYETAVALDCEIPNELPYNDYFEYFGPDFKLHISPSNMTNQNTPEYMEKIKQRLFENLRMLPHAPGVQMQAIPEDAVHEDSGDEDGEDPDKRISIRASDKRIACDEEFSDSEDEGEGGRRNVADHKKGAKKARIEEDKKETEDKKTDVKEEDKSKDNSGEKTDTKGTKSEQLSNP

On to `C#Cc1nc(C(=O)NCCCCCCC(=O)NO)cs1`, for which the Activity entry in data set [1] is reported as “Non-Toxic”. Besides, the values for the pIC50 on Histone deacetylase 2 and at Histone deacetylase 8 were 7.03 and 6.49, respectively. Moreover, the result (in the data set on NCI-H522; in data set [2]; in the data set on A549; in the data set with HOP-62) was Active.

Values taken from ChEMBL document CHEMBL5096224, “First-in-Class Dual Mechanism Ferroptosis-HDAC Inhibitor Hybrids” (J Med Chem, 2022).
